Data published in ChEMBL document CHEMBL4020707, “Exploring the influence of indololactone structure on selectivity for binding to the C1 domains of PKCα, PKCε, and RasGRP” (Bioorg Med Chem, 2017).

Experiments:
[1] = organism: Homo sapiens; test: Selectivity index, ratio of Ki for PKCepsilon (unknown origin) to Ki for RasGRP1 (unknown origin)
[2] = biological target: T1, RAS guanyl-releasing protein 1 (Homo sapiens, UniProt O95267); test: Displacement of [20-3H]phorbol 12,13-dibutyrate from RasGRP1 (unknown origin) in the presence of porcine brain phosphatidylserine by scintillation counting
T1 sequence (O95267 whole entry): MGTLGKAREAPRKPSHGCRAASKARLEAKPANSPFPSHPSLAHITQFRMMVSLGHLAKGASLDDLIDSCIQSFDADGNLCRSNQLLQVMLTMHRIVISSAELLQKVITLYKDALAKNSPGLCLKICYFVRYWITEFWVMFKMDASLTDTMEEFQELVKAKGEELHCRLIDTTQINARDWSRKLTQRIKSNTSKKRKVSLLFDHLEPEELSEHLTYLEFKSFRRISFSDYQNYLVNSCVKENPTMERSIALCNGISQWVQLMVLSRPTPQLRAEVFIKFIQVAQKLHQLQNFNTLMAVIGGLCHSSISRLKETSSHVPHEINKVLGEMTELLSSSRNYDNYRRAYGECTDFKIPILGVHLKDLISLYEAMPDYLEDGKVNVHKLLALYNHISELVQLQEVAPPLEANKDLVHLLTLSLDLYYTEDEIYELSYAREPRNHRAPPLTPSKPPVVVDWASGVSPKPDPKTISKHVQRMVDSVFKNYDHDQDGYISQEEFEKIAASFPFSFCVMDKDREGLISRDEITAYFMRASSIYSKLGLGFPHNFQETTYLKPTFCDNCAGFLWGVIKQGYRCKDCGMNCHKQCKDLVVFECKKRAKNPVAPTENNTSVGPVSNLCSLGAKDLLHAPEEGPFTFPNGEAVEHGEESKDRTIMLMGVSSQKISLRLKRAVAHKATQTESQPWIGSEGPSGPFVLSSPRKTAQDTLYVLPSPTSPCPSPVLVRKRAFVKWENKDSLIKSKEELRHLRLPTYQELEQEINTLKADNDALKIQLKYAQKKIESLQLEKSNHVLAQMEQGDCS
Outline: (§1)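 Competitive binding against bound [20-3H]PDBu with 100 μg/ml phosphatidylserine present. Each curve used six ligand concentrations, each measured in triplicate. IC50 was obtained by least-squares fit of a theoretical sigmoidal competition curve. Ki was calculated from IC50 after correcting for competition by [3H]PDBu. Values are mean ± SE of at least three independent experiments.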

[3] = organism: Homo sapiens; test: Selectivity index, ratio of Ki for PKCalpha (unknown origin) to Ki for RasGRP1 (unknown origin)
[4] = organism: Homo sapiens; test: Selectivity index, ratio of Ki for PKCalpha (unknown origin) to Ki for PKCepsilon (unknown origin)
[5] = biological target: T2, Protein kinase C epsilon type (Homo sapiens, UniProt Q02156); test: Displacement of [20-3H]phorbol 12,13-dibutyrate from PKCepsilon (unknown origin) in the presence of porcine brain phosphatidylserine by scintillation counting; outline: as §1
T2 sequence (Q02156 whole entry): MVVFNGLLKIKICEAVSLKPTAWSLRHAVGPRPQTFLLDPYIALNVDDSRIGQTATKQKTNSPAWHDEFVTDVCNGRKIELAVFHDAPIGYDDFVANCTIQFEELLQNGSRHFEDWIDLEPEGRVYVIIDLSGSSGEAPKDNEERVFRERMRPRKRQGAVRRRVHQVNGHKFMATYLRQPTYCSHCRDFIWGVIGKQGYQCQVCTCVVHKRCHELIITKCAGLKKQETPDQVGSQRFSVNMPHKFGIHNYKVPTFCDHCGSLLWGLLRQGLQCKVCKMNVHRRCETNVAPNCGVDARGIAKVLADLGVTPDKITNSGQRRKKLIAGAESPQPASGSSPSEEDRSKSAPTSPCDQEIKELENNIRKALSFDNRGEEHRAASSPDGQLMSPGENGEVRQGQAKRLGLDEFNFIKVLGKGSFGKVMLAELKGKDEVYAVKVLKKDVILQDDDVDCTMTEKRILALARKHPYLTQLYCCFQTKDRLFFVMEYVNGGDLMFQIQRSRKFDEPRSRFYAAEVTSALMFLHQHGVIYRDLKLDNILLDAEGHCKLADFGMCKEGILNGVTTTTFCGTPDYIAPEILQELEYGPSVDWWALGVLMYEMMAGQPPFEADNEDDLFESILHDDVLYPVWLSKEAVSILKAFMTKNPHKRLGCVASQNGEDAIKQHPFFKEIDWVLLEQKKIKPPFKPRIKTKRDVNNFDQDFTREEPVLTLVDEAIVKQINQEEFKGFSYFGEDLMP

[6] = biological target: Protein kinase C alpha type (Homo sapiens, UniProt P17252); test: Displacement of [20-3H]phorbol 12,13-dibutyrate from PKCalpha (unknown origin) in the presence of porcine brain phosphatidylserine by scintillation counting; outline: as §1

Ratio Ki [1]	Ki [2]	Ratio Ki [3]	Ratio Ki [4]	Ki [5]	Ki [6]	SMILES
0.45	666 nM	1.08	2.3	301 nM	698 nM	CC(C)=C1CC(CO)(COC(=O)c2cn(C)c3ccccc23)OC1=O (stereo not drawn)
3	40 nM	6.5	2.2	119 nM	257 nM	Cc1ccc(C#Cc2ccc(/C=C3\CC(CO)(COC(=O)c4cn(C)c5ccccc45)OC3=O)cc2)cc1 (stereo not drawn)
0.94	63.3 nM	1.7	1.8	59.6 nM	106 nM	CCCCCCCCC/C=C1\CC(CO)(COC(=O)c2cn(C)c3ccccc23)OC1=O (stereo not drawn)
53	0.58 nM	22	0.42	31 nM	12.9 nM	CCCC(CCC)C(=O)OCC1(CO)C/C(=C\c2cn(C)c3ccccc23)C(=O)O1 (stereo not drawn)
2.4	22.6 nM	3.7	1.5	55 nM	83.1 nM	CC(C)CC(C/C=C1/CC(CO)(COC(=O)c2cn(C)c3ccccc23)OC1=O)CC(C)C (stereo not drawn)
5.8	22.6 nM	5.1	0.89	131 nM	116 nM	Cc1ccc(C#Cc2ccc(C=C3CC(CO)(COC(=O)c4cn(C)c5ccccc45)OC3=O)cc2)cc1 (stereo not drawn)
2.2	133 nM	3.8	1.7	295 nM	504 nM	CCCC(/C=C1\CC(CO)(COC(=O)c2cn(C)c3ccccc23)OC1=O)CCC (stereo not drawn)
0.87	31.3 nM	2.3	2.7	27.3 nM	73 nM	CC(C)CC(C/C=C1\CC(CO)(COC(=O)c2cn(C)c3ccccc23)OC1=O)CC(C)C (stereo not drawn)
